# Most compounds without a hit are left out; they make up all but 1.6% or so of the library.
# LANA-H2A inh: blockers of LANA interaction with H2A/H2B – biochemical, FP readout, HTS, primary screen | Protein LANA1 (Human herpesvirus 8 type P (isolate GK18)), Q9QR71 | cell-free LANA-H2A/H2B peptide, fluorescence polarization | inhibition, % (test concentration not listed) | hit rate 0.6% among 320,000 | AID 2629, 2010; in the data active means inhibition mostly above about 10%, no sharp cut-off; inactive means mostly below about 6.7%
# DSG3 Ab inh: inhibitors of pemphigus antibody binding to DSG3, primary screen, biochemical, bead-based, flow cytometry, scFv-GFP | AID 588358, 2011 | hit rate 0.48% among 310,000 | binding (percent of control), % at 10 µM | DSG3-coupled beads, scFv-anti-DSG3-GFP binding; hits give low values;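 active means binding more than 3 SD below its plate's average and above zero; inconclusive means below that plate limit but binding exactly zero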;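 further: hits lower antibody fragment binding to DSG3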
# Target sequence (P32926 whole entry, looked up, the tested form may be a part): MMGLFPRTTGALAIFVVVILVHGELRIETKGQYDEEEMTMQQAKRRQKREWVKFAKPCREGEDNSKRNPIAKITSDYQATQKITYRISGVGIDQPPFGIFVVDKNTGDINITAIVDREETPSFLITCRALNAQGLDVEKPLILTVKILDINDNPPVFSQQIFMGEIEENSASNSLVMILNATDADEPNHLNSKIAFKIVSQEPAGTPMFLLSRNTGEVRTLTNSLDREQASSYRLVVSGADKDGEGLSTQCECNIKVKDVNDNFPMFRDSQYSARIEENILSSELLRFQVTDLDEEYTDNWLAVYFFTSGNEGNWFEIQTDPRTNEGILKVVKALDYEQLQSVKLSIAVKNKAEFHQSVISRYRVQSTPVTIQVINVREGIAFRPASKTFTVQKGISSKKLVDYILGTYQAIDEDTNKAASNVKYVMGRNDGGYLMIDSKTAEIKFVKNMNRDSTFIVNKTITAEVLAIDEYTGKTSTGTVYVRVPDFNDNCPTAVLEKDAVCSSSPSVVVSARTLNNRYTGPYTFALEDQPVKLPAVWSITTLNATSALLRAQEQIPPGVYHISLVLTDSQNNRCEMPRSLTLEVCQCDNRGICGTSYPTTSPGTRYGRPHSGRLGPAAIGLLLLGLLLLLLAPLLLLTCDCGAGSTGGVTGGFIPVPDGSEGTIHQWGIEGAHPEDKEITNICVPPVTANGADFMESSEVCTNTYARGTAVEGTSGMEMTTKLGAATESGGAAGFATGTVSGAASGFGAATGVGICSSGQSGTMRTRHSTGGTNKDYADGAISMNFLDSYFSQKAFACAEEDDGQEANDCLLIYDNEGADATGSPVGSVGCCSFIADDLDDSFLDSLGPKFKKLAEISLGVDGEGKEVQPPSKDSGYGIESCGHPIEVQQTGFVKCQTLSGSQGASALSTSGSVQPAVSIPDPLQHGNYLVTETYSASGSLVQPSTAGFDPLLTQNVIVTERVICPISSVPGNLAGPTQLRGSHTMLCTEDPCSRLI
# HDAC3 inhib: HDAC3 deacetylase inhibitors, primary screen, biochemical, fluorescence, cell-free homogeneous | inhibition, % at 8.3 µM | recombinant HDAC3, fluorogenic peptide/trypsin coupled | hit rate 0.15% among 320,000 | Histone deacetylase 3 (Homo sapiens), O15379; in the data active means inhibition above about 26%, passing the limit was not always enough; inconclusive means no clear call, values can overlap the other calls
# Arrestin-AP2 inh: inhibitors of beta-arrestin/AP2 binding, primary screen, biochemical, GPCR trafficking, flow cytometry; beta-arrestin 1 C-terminal peptide binding to AP2 beta2-adaptin appendage (human); FITC-arrestin peptide / GST-AP2 beads; AP2 beta2 appendage carries R879A mutation; inhibition, % at 10 µM; hit rate 0.31% among 340,000;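 active means inhibition above a set limit, near 3 SD of compounds lacking own fluorescence, cut at about 54% in these data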
#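 test system = AP2 appendage R879A on GSH beads | buffer or medium = PBS plus Tween 20 (0.05%) and BSA (0.1%) | incubation = 12 min plus 1 h, RT | detection = bead flow cytometry, FITC channel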
# GASC-1 inh: inhibitors of GASC-1 histone demethylase, primary screen, biochemical, fluorescence, DELFIA europium; Lysine-specific demethylase 4C (Homo sapiens), Q9H3R0; GST-JMJD2C(1-420) H3K9me3 demethylation; inhibition, % at 2.35 µM; hit rate 0.069% among 330,000;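 active means more than half of a compound's replicate wells show inhibition beyond 50%, single wells judged on their own value; inconclusive means some, but no more than half, of replicates pass 50% inhibition; inactive means no replicate passes 50% inhibition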;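 further: signal counts dimethyl H3K9 product captured on neutravidin plate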
# T cell modulator: modulators of CD8 T cell-vesicle binding, primary screen, mouse 2C CD8+ T cells, flow cytometry; 2C CD8+ T cell-vesicle binding; hits give low values; response (vesicle binding), % at 7 µM; hit rate 0.068% among 330,000; AID 2052, 2009;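 active means response, share of CD8 T cells binding vesicles, and their 90th percentile fluorescence all below set limits, cut at about 80% in these data, passing the limit was not always enough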;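 further: values below 100% mean blocked vesicle binding to the CD8+ T cells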
#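 Also added: QL9-peptide-loaded Drosophila micro-vesicles bearing Ld, ICAM-1 and B7-1; Test system: purified 2C TCR transgenic mouse naive CD8+ T cells; Measured by: cytometric PE anti-B7-1 and Alexa647 anti-CD8 signals after 1% paraformaldehyde fixation; Timing: binding step 1.5 h, 37 °C, antibody labelling 20 min, ice.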
# A number is an active result; . = inactive; ? = inconclusive; / = no result given; + = active, no number.
SMILES,LANA-H2A inh,DSG3 Ab inh,HDAC3 inhib,Arrestin-AP2 inh,GASC-1 inh,T cell modulator
O=C(N/N=C/c1ccc(Cl)c([N+](=O)[O-])c1)c1ccc2nc[nH]c2c1,.,.,.,.,.,.
CC(C)NC(=O)c1nn2c(C(F)(F)F)cc(-c3ccco3)nc2c1Cl,43,.,.,.,.,.
Cc1ccc(C)c(N2CCN(C(=O)c3ccc4nc(-c5ccco5)c(-c5ccco5)nc4c3)CC2)c1,.,69,.,.,.,.
CCNC(=O)C1CC(=O)N(Cc2ccc3c(c2)OCO3)C(=Nc2ccc(OCC)cc2)S1 (stereo not drawn),63,.,.,.,.,.
C=CCn1c(N2CCN(c3ccc(OC)cc3)CC2)nc2c1c(=O)n(C)c(=O)n2C,.,.,.,.,.,.
O=C(NCCc1ccccc1)c1cnc2n(c1=O)CCS2,12.5,.,?,.,.,.
CCOc1ccc(-c2csc(NC(=O)CSC3=NC(=O)CN3C(C)=O)n2)c2ccccc12,.,.,.,.,.,.
Cc1occc1C(=O)NNC(=O)c1ccccc1[N+](=O)[O-],.,/,.,.,.,.
CCN(CC(=O)Nc1cc(S(=O)(=O)N2CCOCC2)ccc1C)Cc1ccccc1,.,.,?,.,.,.
O=C(Cc1cccc(C(F)(F)F)c1)NCC(=O)Nc1cc(Cl)ccc1Cl,.,/,.,.,.,.
O=C(O)c1cccc(Cn2c(Cl)c(/C=N/NC(=O)c3ccco3)sc2=O)c1,.,/,.,.,.,.
O=C1CC(=O)N(Cc2ccco2)C(=S)N1,.,.,.,.,.,.
O=C(NCc1ccco1)c1ccc(Cl)nc1,.,78,/,.,.,.
O=C(CSc1nc2[nH]ncc2c(=O)n1-c1ccccc1)c1ccc2c(c1)OCCO2,.,.,.,.,.,.
O=C(c1ccco1)N1N=C(c2ccco2)CC1c1ccc(Cl)cc1Cl (stereo not drawn),+,.,.,.,.,.
Cn1nc(-c2ccccc2)c2nc3ccccc3nc21,95,.,.,.,.,.
NC(=S)Nc1ncc(C(F)(F)F)cc1Cl,127.5,.,.,.,.,.
COC(=O)C1CCN(S(=O)(=O)c2c[nH]c(=O)[nH]c2=O)CC1,/,.,/,/,/,/
O=C(Oc1ccc([N+](=O)[O-])cc1)c1cccnc1,.,.,32.0,.,.,.
CN1CCN(CCNC(=O)Nc2ccccc2C(F)(F)F)CC1,17.5,.,.,.,.,.
CN(C(=O)CSc1nc2ccccc2c(=O)n1C)C1CCS(=O)(=O)C1 (stereo not drawn),20.1,.,.,.,.,.
CN1OC[C@@H]2CN(C(=O)C(C)(C)C)[C@H](c3ccc(-c4cc5ccccc5o4)cc3)C[C@@H]21,/,60.9,/,/,/,/
CCn1c(C)nc2cc(C(=O)N/N=C/c3ccc(O)c(O)c3O)ccc21,/,2.7,/,.,.,/
O=C(Cc1ccccc1)Nc1c2c(nn1-c1cccc(Cl)c1)CS(=O)(=O)C2,.,86,.,.,.,.
COc1ccc(OC)c(NC(=O)C2CC(/C=C/c3ccccc3)=NO2)c1 (stereo not drawn),.,.,.,.,.,.
SMILES,LANA-H2A inh,DSG3 Ab inh,HDAC3 inhib,Arrestin-AP2 inh,GASC-1 inh,T cell modulator
CC1(C)O[C@@H]2[C@H](O1)[C@@H](COS(=O)(=O)O)O[C@H]2n1cc(Br)c(=O)[nH]c1=O,.,.,.,.,.,.
CC1CCC2(CC1)NC(=O)N(CC(=O)Nc1ccc(F)cc1)C2=O (stereo not drawn),38,.,.,.,/,.
Cc1c(C)c2ccc(OCC(=O)N3CCOCC3)c(C)c2oc1=O,+,.,.,.,.,.
Cc1ccc(-n2c(N)c(C#N)c(-c3ccccc3)c(C#N)c2=O)cc1,.,.,.,.,.,.
CCCC(=O)n1nc(-c2ccc(Cl)cc2)nc1SC,.,.,32,.,.,.
Cc1ccc(S(=O)(=O)N(C)C)cc1NC(=O)COC(=O)CN1C(=O)c2ccccc2C1=O,/,.,.,.,.,.
CCOc1ccc(N(CC(=O)NCc2ccccc2)S(=O)(=O)c2ccc(C)cc2)cc1,.,.,.,.,.,.
CC(C)(C)c1ccc(SCCc2cccnc2)cc1,14,.,.,.,?,.
Cc1nc2nc(SCc3ccccc3)[nH]n2c(=O)c1CCC(C)C,.,.,.,.,.,.
O=C(COC(=O)c1nc(Cl)ccc1Cl)NCc1ccccc1,14,.,.,.,.,.
Cc1nc2ccc(C(C(F)(F)F)(C(F)(F)F)C(F)(F)F)cc2[nH]1,.,.,32,.,.,.
CN(C)Cc1c(C(=O)N/N=C/c2ccncc2)nnn1-c1nonc1N,.,.,.,.,.,.
O=C1CN(C(=O)/C=C/c2ccc(Cl)cc2Cl)CCN1,.,.,.,.,.,.
CCOc1cc(/C=C2\CCCc3c2nc2ccccc2c3C(=O)O)ccc1OC,85,.,.,.,.,.
CCNc1ncnc2c1cnn2C1CCCCO1 (stereo not drawn),/,.,/,.,/,/
NC(=O)c1cc([N+](=O)[O-])c(Cl)cc1NCc1cccnc1,.,.,.,.,.,.
COc1cc(C(=O)Nc2nnc(CC(=O)N3CCOCC3)s2)cc(OC)c1OC,16.6,.,.,.,.,.
CC1CCCN(C(=O)CSc2nnc(-c3ccco3)n2C)C1 (stereo not drawn),.,/,.,.,.,.
Cc1ccc([N+](=O)[O-])cc1S(=O)(=O)Nc1ccc(C(=O)N(C)C)cc1,.,.,.,.,.,.
COc1cc2c(cc1NC(=O)CSCC(=O)O)oc1ccccc12,.,.,.,.,.,.

# High-throughput results from PubChem.
